{"source": "ChEMBL document CHEMBL1121496", "about": "“Metabolism of 6-substituted benzo[a]pyrene derivatives: O-dealkylation and regiospecificity in aromatic hydroxylation” (J Med Chem, 1980)", "type_in_all_cases": "functional", "key": {"Rattus norvegicus [1]": {"species_on_record": "Rattus norvegicus", "experiment": "Rate of O-Dealkylation by liver microsomes in rats induced with 3-MC; Rates are expressed as pmol of product per 30 min per mg of protein", "in_short": "(§1)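 Male Wistar MRC rats (7–8 weeks old) received 3-MC 40 mg/kg ip in olive oil twice daily for 3 days and were fasted for the final 24 h. Liver microsomes were incubated at 0.5 mg protein/mL with substrate (BP in acetone, others in Me₂SO) for 30 min. Phenolic metabolites were read by fluorescence in base against synthetic phenol standards. Each rat was run in duplicate against a heat- or acetone-inactivated blank, and results are reported as mean ± SE.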"}, "Rattus norvegicus [2]": {"species_on_record": "Rattus norvegicus", "experiment": "Rate of hydroxylation by liver microsomes in rats induced with 3-MC; Rates are expressed as pmol of product per 30 min per mg of protein", "in_short": "as §1"}, "Rattus norvegicus [3]": {"species_on_record": "Rattus norvegicus", "experiment": "Rate of hydroxylation by liver microsomes in rats induced with PB; Rates are expressed as pmol of product per 30 min per mg of protein", "in_short": "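Liver microsomes (two livers pooled) from 7- or 8-week-old male Wistar MRC rats given phenobarbital 40 mg/kg ip in saline twice daily for 3 days, fasted final 24 h. Incubation at 0.5 mg protein/mL, with BP (80 nmol) in acetone or other substrates in Me2SO. Phenolic metabolites were read by fluorescence in base, quantitated against synthetic 3- or 1-phenol standards, in duplicate versus heat-inactivated blank; mean ± SE across rats.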"}, "Rattus norvegicus [4]": {"species_on_record": "Rattus norvegicus", "experiment": "Rate of hydroxylation by lung microsomes in rats induced with 3-MC; Rates are expressed as pmol of product per 30 min per mg of protein", "in_short": "(§2)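 For lung microsomes from 3-MC-induced rats, the dose was 40 mg/kg ip in olive oil, given twice daily for 3 days, followed by a 24 h fast. Incubation used 1.0 mg microsomal protein/mL, with BP added in acetone and derivatives in Me₂SO. Base-extractable phenols were measured by fluorescence and quantitated with synthetic hydroxy-BP standards. Duplicates were corrected against inactivated-microsome blanks, and results are given as mean ± SE across individual rats.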"}, "Rattus norvegicus [5]": {"species_on_record": "Rattus norvegicus", "experiment": "Rate of hydroxylation by lung microsomes in rats induced with PB; Rates are expressed as pmol of product per 30 min per mg of protein", "in_short": "(§3)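 Rats were pretreated with phenobarbital, 40 mg/kg ip in saline, twice daily for 3 days, and fasted the last 24 h. Lung microsomes were incubated at 1.0 mg protein/mL with substrate in acetone (BP) or Me₂SO. Product formed over 30 min was measured as fluorescence of phenolic metabolites in basic solution against synthetic phenol standards. Determinations were made in duplicate versus a heat-inactivated blank, and results are reported as mean ± SE.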"}, "Rattus norvegicus [6]": {"species_on_record": "Rattus norvegicus", "experiment": "Rate of O-Dealkylation by liver microsomes in rats induced with PB; Rates are expressed as pmol of product per 30 min per mg of protein", "in_short": "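Phenobarbital-induced rats: male Wistar MRC, 7–8 weeks, 40 mg/kg ip in saline twice daily for 3 days, fasted 24 h. Liver microsomes were used at 0.5 mg protein/mL. BP ethers were added in Me2SO, and phenolic products were measured by fluorescence of basic solutions against phenol standards. p-Nitroanisole O-demethylase was assayed by a modified Netter–Seidel method. Runs were in duplicate versus heat-inactivated blank; mean ± SE across rats.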"}, "Rattus norvegicus [7]": {"species_on_record": "Rattus norvegicus", "experiment": "Rate of O-Dealkylation by lung microsomes in rats induced with 3-MC; Rates are expressed as pmol of product per 30 min per mg of protein", "in_short": "as §2"}, "Rattus norvegicus [8]": {"species_on_record": "Rattus norvegicus", "experiment": "Rate of O-Dealkylation by lung microsomes in rats induced with PB; Rates are expressed as pmol of product per 30 min per mg of protein", "in_short": "as §3"}, "Rattus norvegicus [9]": {"species_on_record": "Rattus norvegicus", "experiment": "Rate of 3-hydroxylation by lung microsomes in rats induced with 3-MC; Rates are expressed as pmol of product per 30 min per mg of protein", "in_short": "(§4)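 Microsomes from lungs (two rats pooled) of 7- or 8-week-old male Wistar MRC rats dosed ip twice daily for 3 days with 3-MC 40 mg/kg in olive oil or phenobarbital 40 mg/kg in saline, then fasted 24 h. Incubation at 1.0 mg protein/mL. BP was added in acetone, other substrates in Me2SO. Base-extracted phenols were read by fluorescence against synthetic phenol standards, in duplicate versus heat-inactivated blank; mean ± SE across rats.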"}, "Rattus norvegicus [10]": {"species_on_record": "Rattus norvegicus", "experiment": "Rate of 3-hydroxylation by lung microsomes in rats induced with PB; Rates are expressed as pmol of product per 30 min per mg of protein", "in_short": "as §4"}}}
{"smiles": "CCCOc1ccc2ccc3c(OCCC)c4ccccc4c4ccc1c2c34", "values": [{"measurement": "Rate (pmol/30 min/mg protein)", "setting": "Rattus norvegicus [1]", "value": 818}]}
{"smiles": "COc1c2ccccc2c2ccc3cccc4ccc1c2c43", "values": [{"measurement": "Rate (pmol/30 min/mg protein)", "setting": "Rattus norvegicus [2]", "value": 9010}, {"measurement": "Rate (pmol/30 min/mg protein)", "setting": "Rattus norvegicus [3]", "value": 1980}, {"measurement": "Rate (pmol/30 min/mg protein)", "setting": "Rattus norvegicus [4]", "value": 576}, {"measurement": "Rate (pmol/30 min/mg protein)", "setting": "Rattus norvegicus [5]", "value": 69}]}
{"smiles": "CCOc1ccc2ccc3c(OCC)c4ccccc4c4ccc1c2c34", "values": [{"measurement": "Rate (pmol/30 min/mg protein)", "setting": "Rattus norvegicus [1]", "value": 3360}, {"measurement": "Rate (pmol/30 min/mg protein)", "setting": "Rattus norvegicus [6]", "value": 2850}, {"measurement": "Rate (pmol/30 min/mg protein)", "setting": "Rattus norvegicus [7]", "value": 156}, {"measurement": "Rate (pmol/30 min/mg protein)", "setting": "Rattus norvegicus [8]", "value": 48}]}
{"smiles": "COc1ccc2ccc3c4ccccc4c(OC)c4ccc1c2c43", "values": [{"measurement": "Rate (pmol/30 min/mg protein)", "setting": "Rattus norvegicus [1]", "value": 1250}]}
{"smiles": "OCc1c2ccccc2c2ccc3cccc4ccc1c2c43", "values": [{"measurement": "Rate (pmol/30 min/mg protein)", "setting": "Rattus norvegicus [2]", "value": 1510}, {"measurement": "Rate (pmol/30 min/mg protein)", "setting": "Rattus norvegicus [4]", "value": 182}]}
{"smiles": "COc1ccc2ccc3c(OC)c4ccccc4c4ccc1c2c34", "values": [{"measurement": "Rate (pmol/30 min/mg protein)", "setting": "Rattus norvegicus [2]", "value": 5700}]}
{"smiles": "COc1ccc([N+](=O)[O-])cc1", "values": [{"measurement": "Rate (pmol/30 min/mg protein)", "setting": "Rattus norvegicus [1]", "value": 229000}, {"measurement": "Rate (pmol/30 min/mg protein)", "setting": "Rattus norvegicus [6]", "value": 103000}]}
{"smiles": "c1ccc2c(c1)cc1ccc3cccc4ccc2c1c34", "values": [{"measurement": "Rate", "setting": "Rattus norvegicus [9]", "value": 618, "unit": "pM"}, {"measurement": "Rate", "setting": "Rattus norvegicus [10]", "value": 49, "unit": "pM"}, {"measurement": "Rate (pmol/30 min/mg protein)", "setting": "Rattus norvegicus [2]", "value": 5810}, {"measurement": "Rate (pmol/30 min/mg protein)", "setting": "Rattus norvegicus [3]", "value": 1160}]}
{"smiles": "COCc1c2ccccc2c2ccc3cccc4ccc1c2c43", "values": [{"measurement": "Rate (pmol/30 min/mg protein)", "setting": "Rattus norvegicus [2]", "value": 7040}, {"measurement": "Rate (pmol/30 min/mg protein)", "setting": "Rattus norvegicus [4]", "value": 654}]}
